Results: EPA's CvTdb concentration-time database

Assays:
[1] = tested on: Mouse; assay: concentration in plasma after dosing; details: 0.25 h; dosed: 2-Hydroxy-4-methoxybenzophenone; 250 mg/kg; oral; Female; B6C3F1
[2] = tested on: Mouse; assay: concentration in plasma after dosing; details: 3 h; dosed: 2-Hydroxy-4-methoxybenzophenone; 250 mg/kg; oral; Male; B6C3F1
[3] = tested on: Mouse; assay: concentration in plasma after dosing; details: 10 min; dosed: 2-Hydroxy-4-methoxybenzophenone; 50 mg/kg; iv; Male; B6C3F1
[4] = tested on: Rat; assay: concentration in plasma after dosing; details: dosed: 2-Hydroxy-4-methoxybenzophenone, 500 mg/kg, oral, Female, F344
[5] = tested on: Rat; assay: concentration in plasma after dosing; details: dosed: 2-Hydroxy-4-methoxybenzophenone, 100 mg/kg, oral, Female, F344
[6] = tested on: Mouse; assay: concentration in plasma after dosing; details: 0.25 h; dosed: 2-Hydroxy-4-methoxybenzophenone; 50 mg/kg; iv; Female; B6C3F1
[7] = tested on: Mouse; assay: concentration in plasma after dosing; details: 2 h; dosed: 2-Hydroxy-4-methoxybenzophenone; 50 mg/kg; iv; Male; B6C3F1
[8] = tested on: Rat; assay: concentration in brain after dosing; details: 3 h; dosed: alpha-Thujone; 50 mg/kg; oral; Female; Harlan Sprague Dawley
[9] = tested on: Rat; assay: concentration in brain after dosing; details: 5 min; dosed: alpha-Thujone; 50 mg/kg; oral; Female; Harlan Sprague Dawley
[10] = tested on: Rat; assay: concentration in brain after dosing; details: 1.5 h; dosed: alpha-Thujone; 25 mg/kg; oral; Male; Harlan Sprague Dawley
[11] = tested on: Rat; assay: concentration in brain after dosing; details: 6 h; dosed: alpha-Thujone; 50 mg/kg; oral; Female; Harlan Sprague Dawley
[12] = tested on: Rat; assay: concentration in brain after dosing; details: 3 h; dosed: alpha-Thujone; 25 mg/kg; oral; Male; Harlan Sprague Dawley
[13] = tested on: Rat; assay: concentration in brain after dosing; details: 5 min; dosed: alpha-Thujone; 50 mg/kg; oral; Female; Harlan Sprague Dawley; remark: listed apart in the source
[14] = tested on: Rat; assay: concentration in brain after dosing; details: 192 h; dosed: Perfluorohexane-1-sulphonic acid – potassium salt; 16 mg/kg; oral; Female; F344
[15] = tested on: Rat; assay: concentration in liver after dosing; details: 6 h; dosed: Perfluorohexane-1-sulphonic acid – potassium salt; 16 mg/kg; oral; Female; F344
[16] = tested on: Rat; assay: concentration in kidney after dosing; details: 24 h; dosed: Perfluorohexane-1-sulphonic acid – potassium salt; 16 mg/kg; oral; Female; F344
[17] = tested on: Rat; assay: concentration in liver after dosing; details: 192 h; dosed: Perfluorohexane-1-sulphonic acid – potassium salt; 16 mg/kg; oral; Female; F344
[18] = tested on: Rat; assay: concentration in liver after dosing; details: 528 h; dosed: Perfluorohexane-1-sulphonic acid – potassium salt; 16 mg/kg; oral; Female; F344
[19] = tested on: Rat; assay: concentration in kidney after dosing; details: 24 h; dosed: Perfluorohexane-1-sulphonic acid – potassium salt; 16 mg/kg; oral; Female; F344; remark: listed apart in the source
[20] = tested on: Rat; assay: concentration in liver after dosing; details: 48 h; dosed: Perfluorohexane-1-sulphonic acid – potassium salt; 16 mg/kg; oral; Female; Harlan Sprague Dawley
[21] = tested on: Rat; assay: concentration in plasma after dosing; details: 40 h; dosed: Pyridine; 100 mg/kg; oral; Male; F344
[22] = tested on: Rat; assay: concentration in plasma after dosing; details: dosed: Pyridine, 5 mg/kg, iv, Male, F344
[23] = tested on: Rat; assay: concentration in plasma after dosing; details: 20 h; dosed: Pyridine; 25 mg/kg; oral; Male; F344
[24] = tested on: Rat; assay: concentration in plasma after dosing; details: dosed: Pyridine, 5 mg/kg, oral, Male, F344
[25] = tested on: Rat; assay: concentration in plasma after dosing; details: dosed: Pyridine, 5 mg/kg, oral, Male, F344; remark: listed apart in the source
[26] = tested on: Mouse; assay: concentration in plasma after dosing; details: dosed: 2,4-Dichlorophenoxyacetic acid, 5.2 mg/kg, oral, Male, B6C3F1
[27] = tested on: human; assay: concentration in blood after dosing; negative times count back from the end of exposure; details: dosed: trichloroethylene, 100 ppm, inhalation, duration: 6 hr, female
Method in brief: (§1)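 Points were largely digitised from plot screenshots with WebPlotDigitizer or otherwise copied from tables, and they remain in the units each source reported. They come from published in vivo toxicokinetic studies and two structured collections. Sampling and analytical methods follow each source and were often not reported.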

[28] = tested on: dog; assay: concentration in urine after dosing; details: dosed: trichloroethylene, 100 ppm, inhalation, duration: 6 hr, male, beagle
Method in brief: as §1

[29] = tested on: human; assay: concentration in urine after dosing; details: dosed: trichloroethylene, inhalation, duration: 2 hr - 20 min
Method in brief: as §1

[30] = tested on: Rat; assay: concentration in plasma after dosing; details: 3 h; dosed: Primidone; 30 mg/kg; oral; Male; F344
[31] = tested on: Rat; assay: concentration in plasma after dosing; details: 0.25 h; dosed: Primidone; 30 mg/kg; oral; Female; F344

How did the concentration in plasma [1] turn out when O=C(c1ccccc1)c1ccc(O)cc1O [2,4-Dihydroxybenzophenone] was run?
Its concentration in plasma is 1050 ng/mL.

And the concentration in plasma [2]?
The concentration in plasma was 371 ng/mL.

And the concentration in plasma [3]?
The concentration in plasma was 3890 ng/mL.

What about the concentration in plasma ([4]; 10 min) of the same compound?
Its concentration in plasma is 258 ng/mL.

What about the concentration in plasma ([4]; 10 h) of the same compound?
The concentration in plasma was 150 ng/mL.

And the concentration in plasma ([5]; 10 min)?
Its concentration in plasma is 58.3 ng/mL.

And the concentration in plasma ([5]; 3 h)?
The concentration in plasma was 67.4 ng/mL.

What about the concentration in plasma [6] of the same compound?
Its concentration in plasma is 903 ng/mL.

What about the concentration in plasma [7] of the same compound?
The concentration in plasma was 217 ng/mL.

For CC(C)[C@]12CC(=O)[C@H](C)[C@H]1C2 [alpha-Thujone], which concentration in brain [8] is on record?
Its concentration in brain is 615 ng/g.

And the concentration in brain [9]?
Its concentration in brain is 994 ng/g.

What about the concentration in brain [10] of the same compound?
Its concentration in brain is 234 ng/g.

What about the concentration in brain [11] of the same compound?
Its concentration in brain is 42.5 ng/g.

What about the concentration in brain [12] of the same compound?
Its concentration in brain is 130 ng/g.

And the concentration in brain [13]?
The concentration in brain was 105 ng/g.

Which concentration in brain [14] does the source give for O=S(=O)([O-])C(F)(F)C(F)(F)C(F)(F)C(F)(F)C(F)(F)C(F)(F)F.[K+] [Perfluorohexane-1-sulphonic acid – potassium salt] here?
Its concentration in brain is 929 ng/g.

What about the concentration in liver [15] of the same compound?
The concentration in liver was 80400 ng/g.

And the concentration in kidney [16]?
The concentration in kidney was 28100 ng/g.

What about the concentration in liver [17] of the same compound?
The concentration in liver was 38200 ng/g.

What about the concentration in liver [18] of the same compound?
Its concentration in liver is 29800 ng/g.

What about the concentration in kidney [19] of the same compound?
Its concentration in kidney is 43700 ng/g.

And the concentration in liver [20]?
Its concentration in liver is 14300 ng/g.

c1ccncc1 [Pyridine] was tested. Which concentration in plasma [21] did it give?
The concentration in plasma was 18400 ng/mL.

What about the concentration in plasma ([22]; 0.05 h) of the same compound?
Its concentration in plasma is 4920 ng/mL.

And the concentration in plasma ([22]; 4 h)?
Its concentration in plasma is 1440 ng/mL.

And the concentration in plasma [23]?
Its concentration in plasma is 4760 ng/mL.

What about the concentration in plasma ([24]; 0.5 h) of the same compound?
The concentration in plasma was 3090 ng/mL.

What about the concentration in plasma ([24]; 6 h) of the same compound?
Its concentration in plasma is 1000 ng/mL.

And the concentration in plasma ([25]; 0.5 h)?
The concentration in plasma was 3170 ng/mL.

What about the concentration in plasma ([25]; 6 h) of the same compound?
The concentration in plasma was 1620 ng/mL.

For O=C(O)COc1ccc(Cl)cc1Cl [2,4-Dichlorophenoxyacetic acid], which concentration in plasma ([26]; 5 min) is on record?
Its concentration in plasma is 6510 ng/mL.

And the concentration in plasma ([26]; 0.25 h)?
The concentration in plasma was 12300 ng/mL.

And the concentration in plasma ([26]; 0.5 h)?
Its concentration in plasma is 19700 ng/mL.

What about the concentration in plasma ([26]; 2 h) of the same compound?
Its concentration in plasma is 9630 ng/mL.

And the concentration in plasma ([26]; 3 h)?
Its concentration in plasma is 13400 ng/mL.

What about the concentration in plasma ([26]; 4 h) of the same compound?
Its concentration in plasma is 13300 ng/mL.

And the concentration in plasma ([26]; 6 h)?
The concentration in plasma was 4310 ng/mL.

With OCC(Cl)(Cl)Cl [trichloroethanol] as the compound, how does the concentration in blood ([27]; 0 h) read?
Its concentration in blood is 4610 ng/mL.

What about the concentration in blood ([27]; 18 h) of the same compound?
The concentration in blood was 4180 ng/mL.

And the concentration in blood ([27]; 24 h)?
The concentration in blood was 8180 ng/mL.

What about the concentration in blood ([27]; 42 h) of the same compound?
The concentration in blood was 6260 ng/mL.

And the concentration in blood ([27]; 48 h)?
Its concentration in blood is 11800 ng/mL.

What about the concentration in blood ([27]; 66 h) of the same compound?
The concentration in blood was 6560 ng/mL.

What about the concentration in blood ([27]; 72 h) of the same compound?
The concentration in blood was 13100 ng/mL.

And the concentration in blood ([27]; 90 h)?
Its concentration in blood is 5590 ng/mL.

What about the concentration in blood ([27]; 96 h) of the same compound?
The concentration in blood was 9980 ng/mL.

And the concentration in blood ([27]; 160 h)?
Its concentration in blood is 1570 ng/mL.

What about the concentration in blood ([27]; -6 h, during exposure) of the same compound?
The concentration in blood was 212 ng/mL.

What about the concentration in urine ([28]; 24 h) of the same compound?
The concentration in urine was 129000 ng/mL.

What about the concentration in urine ([28]; 48 h) of the same compound?
Its concentration in urine is 115000 ng/mL.

And the concentration in urine ([28]; 72 h)?
The concentration in urine was 155000 ng/mL.

What about the concentration in urine ([28]; 96 h) of the same compound?
Its concentration in urine is 205000 ng/mL.

And the concentration in urine ([28]; 120 h)?
Its concentration in urine is 154000 ng/mL.

What about the concentration in urine ([29]; 2.667 h, 1348 mg) of the same compound?
The concentration in urine was 158 mg/kg.

And the concentration in urine ([29]; 2.667 h, 1681 mg)?
The concentration in urine was 125 mg/kg.

And the concentration in urine ([29]; 2.667 h, 3907 mg)?
Its concentration in urine is 186 mg/kg.

What about the concentration in urine ([29]; 6.667 h, 1348 mg) of the same compound?
The concentration in urine was 161 mg/kg.

What about the concentration in urine ([29]; 6.667 h, 1681 mg) of the same compound?
The concentration in urine was 236 mg/kg.

What about the concentration in urine ([29]; 6.667 h, 3907 mg) of the same compound?
The concentration in urine was 258 mg/kg.

And the concentration in urine ([29]; 10.67 h, 1348 mg)?
Its concentration in urine is 79.7 mg/kg.

What about the concentration in urine ([29]; 10.67 h, 1681 mg) of the same compound?
Its concentration in urine is 136 mg/kg.

And the concentration in urine ([29]; 10.67 h, 3907 mg)?
Its concentration in urine is 154 mg/kg.

What about the concentration in urine ([29]; 19.67 h, 1348 mg) of the same compound?
The concentration in urine was 65.3 mg/kg.

And the concentration in urine ([29]; 19.67 h, 1681 mg)?
The concentration in urine was 131 mg/kg.

What about the concentration in urine ([29]; 19.67 h, 3907 mg) of the same compound?
The concentration in urine was 168 mg/kg.

CCC1(c2ccccc2)C(=O)NCNC1=O [Primidone] was tested. Which concentration in plasma [30] did it give?
Its concentration in plasma is 7700 ng/mL.

What about the concentration in plasma [31] of the same compound?
The concentration in plasma was 17700 ng/mL.
